Assay results published in ChEMBL document CHEMBL3124805, “Anti-allodynic effect of 2-(aminomethyl)adamantane-1-carboxylic acid in a rat model of neuropathic pain: a mechanism dependent on CaV2.2 channel inhibition” (Bioorg Med Chem, 2014).
Activity calls are given as the source filed them.

Legend:
[1] = molecular target: Cav1.3/Cav beta3 complex (Rattus norvegicus) (UniProt P27732+P54287); assay: Inhibition of rat recombinant Cav1.3/Cavbeta3 expressed in HEK-293 cell assessed as current density at 500 uM after 3 hrs by whole-cell patch clamp technique; assay type: cell-based; conditions: HEK293
In short: (§1)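 Rat CaV1.3α1 (pcDNA6/His) was transiently co-transfected with β3, with or without α2δ-1, plus GFP into HEK-293 cells. Cells were incubated 3 h with 500 µM, then whole-cell Ba²⁺ current–voltage relationships were recorded at 22–24 °C, normalized to membrane capacitance. n = 9 with α2δ-1; n = 5–7 without.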

[2] = tested on: Rattus norvegicus; assay: Anti-allodynic activity in Sprague-Dawley rat spinal nerve ligation-induced neuropathic pain model assessed as reversal of tactile allodynia at 10 to 300 ug administered intrathecally measured after 1 hr by von frey filament based paw withdrawal threshold method; assay type: functional, organism-based
In short: (§2)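 Rats 140–160 g, 12/12 h light/dark, food and water ad libitum. Spinal nerve ligation under ketamine/xylazine (45:12 mg/kg i.p.). An intrathecal PE-10 catheter was placed to the lumbar level via the atlantooccipital membrane, followed by 5 d recovery. Rats with motor impairment were excluded. Bolus doses of 10–300 µg/rat were given to allodynic rats, against vehicle. 50% paw withdrawal threshold to von Frey filaments after 30–40 min acclimation on mesh.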

[3] = tested on: Rattus norvegicus; assay: Anti-allodynic activity in Sprague-Dawley rat spinal nerve ligation-induced neuropathic pain model assessed as reversal of tactile allodynia at 10 to 300 ug administered intrathecally measured after 2 hrs by von frey filament based paw withdrawal threshold method; assay type: functional, organism-based; in short: as §2
[4] = tested on: HEK293; assay: Inhibition of rabbit recombinant Cav2.2/rat recombinant Cavbeta3 expressed in HEK-293 cell assessed as current density at 500 uM after 3 hrs by whole-cell patch clamp technique; assay type: cell-based
In short: (§3)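 HEK-293 cells were transiently co-transfected (lipofection) with CaV subunit cDNAs plus a GFP plasmid. Cells were split at ~10% confluence 2 days later and GFP-positive cells recorded ~4 h after. Cells were preincubated 1–3 h in medium with 500 µM compound (water stock). Whole-cell Ba²⁺ currents were recorded at 22–24 °C with CsCl/EGTA/MgATP pipette solution, pH 7.1, P/4 leak subtraction, normalized to Cm, within 15 min of break-in. Pulses were 140 ms from Vh −80 mV. Student's t-test.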

[5] = tested on: HEK293; assay: Inhibition of rabbit recombinant Cav2.2/rat recombinant Cavbeta3/Cavalpha2delta-1 expressed in HEK-293 cell assessed as decrease in inward current at 500 uM at voltages from -20 to +30 mV after 3 hrs by whole-cell patch clamp technique; assay type: cell-based; in short: as §3
[6] = tested on: HEK293; assay: Inhibition of rabbit recombinant Cav2.2/rat recombinant Cavbeta3/Cavalpha2delta-1 expressed in HEK-293 cell assessed as hyperpolarizing shift in half-inactivation potential at 500 uM after 3 hrs by whole cell patch clamp technique; assay type: cell-based; conditions: in the assay text read “depolarizing” for “hyperpolarizing”
In short: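 Transiently transfected CaV2.2α1/β3/α2δ-1 HEK-293 cells were treated 3 h with 500 µM in culture medium. Whole-cell recording at 22–24 °C. 2 s prepulses of various amplitudes from Vh −80 mV, then test pulses to +20 mV. Steady-state inactivation was fitted with a Boltzmann equation to give V½ and slope; n = 4–6.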

[7] = tested on: HEK293; assay: Inhibition of rabbit recombinant Cav2.2/rat recombinant Cavbeta3/Cavalpha2delta-1 expressed in HEK-293 cell assessed as decrease in current density at 500 uM at holding potential of -80 mV after 3 hrs by whole-cell patch clamp technique; assay type: cell-based; in short: as §3
[8] = species: Rattus norvegicus; assay: Toxicity in Sprague-Dawley rat spinal nerve ligation-induced neuropathic pain model assessed as reduction of righting at 10 to 300 ug, it; assay type: organism-based; conditions: in vivo, icv_or_intrathecal
[9] = tested on: Rattus norvegicus; assay: Anti-allodynic activity in Sprague-Dawley rat spinal nerve ligation-induced neuropathic pain model assessed as tactile allodynia at 10 to 300 ug administered intrathecally measured after 4 hrs by von frey filament based paw withdrawal threshold method; assay type: functional, organism-based; in short: as §2
[10] = molecular target: Cav1.3/Cav beta3/Cav alpha2delta complex (Rattus norvegicus) (UniProt P54290+P27732+P54287); assay: Inhibition of rat recombinant Cav1.3/Cavbeta3/Cavalpha2delta-1 expressed in HEK-293 cell assessed as decrease in current density at 500 uM after 3 hrs by whole-cell patch clamp technique; assay type: cell-based; conditions: HEK293; in short: as §1
[11] = species: Rattus norvegicus; assay: Toxicity in Sprague-Dawley rat spinal nerve ligation-induced neuropathic pain model assessed as reduction of stepping at 10 to 300 ug, it; assay type: organism-based; conditions: in vivo, icv_or_intrathecal
[12] = species: Rattus norvegicus; assay: Toxicity in Sprague-Dawley rat spinal nerve ligation-induced neuropathic pain model assessed as reduction of corneal and pinna reflexes at 10 to 300 ug, it; assay type: organism-based, Cornea; conditions: in vivo, icv_or_intrathecal
[13] = tested on: HEK293; assay: Inhibition of rabbit recombinant Cav2.2/rat recombinant Cavbeta3/Cavalpha2delta-1 expressed in HEK-293 cell assessed as decrease in whole cell Ba2+ current at 500 uM at holding potential of -80 mV up to 3 hrs by whole-cell patch clamp technique; assay type: cell-based; in short: as §3
[14] = tested on: HEK293; assay: Inhibition of rabbit recombinant Cav2.2/rat recombinant Cavbeta3/Cavalpha2delta-1 expressed in HEK-293 cell assessed as current density at 500 uM at holding potential of -80 mV after 1 to 2 hrs by whole-cell patch clamp technique; assay type: cell-based; in short: as §3
[15] = molecular target: Voltage-dependent T-type calcium channel subunit alpha-1G (Homo sapiens) (UniProt O43497); assay: Inhibition of human recombinant Cav3.1 expressed in HEK-293 cell assessed as current density at 500 uM after 3 hrs by whole cell patch clamp technique; assay type: cell-based; conditions: HEK293
In short: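 HEK-293 cells stably expressing CaV3.1a (no auxiliary subunits) were re-seeded on poly-L-lysine coverslips and recorded ~4 h later. Cells were incubated 3 h with 500 µM. Whole-cell current–voltage relationships were recorded at 22–24 °C, normalized to Cm; n = 5–6.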

[16] = tested on: HEK293; assay: Inhibition of rabbit recombinant Cav2.2/rat recombinant Cavbeta3/Cavalpha2delta-1 expressed in HEK-293 cell assessed as inhibition of channel current at 500 uM by whole-cell patch clamp technique; assay type: cell-based; in short: as §3

Voltage-dependent T-type calcium channel subunit alpha-1G (Homo sapiens), sequence (O43497 whole entry): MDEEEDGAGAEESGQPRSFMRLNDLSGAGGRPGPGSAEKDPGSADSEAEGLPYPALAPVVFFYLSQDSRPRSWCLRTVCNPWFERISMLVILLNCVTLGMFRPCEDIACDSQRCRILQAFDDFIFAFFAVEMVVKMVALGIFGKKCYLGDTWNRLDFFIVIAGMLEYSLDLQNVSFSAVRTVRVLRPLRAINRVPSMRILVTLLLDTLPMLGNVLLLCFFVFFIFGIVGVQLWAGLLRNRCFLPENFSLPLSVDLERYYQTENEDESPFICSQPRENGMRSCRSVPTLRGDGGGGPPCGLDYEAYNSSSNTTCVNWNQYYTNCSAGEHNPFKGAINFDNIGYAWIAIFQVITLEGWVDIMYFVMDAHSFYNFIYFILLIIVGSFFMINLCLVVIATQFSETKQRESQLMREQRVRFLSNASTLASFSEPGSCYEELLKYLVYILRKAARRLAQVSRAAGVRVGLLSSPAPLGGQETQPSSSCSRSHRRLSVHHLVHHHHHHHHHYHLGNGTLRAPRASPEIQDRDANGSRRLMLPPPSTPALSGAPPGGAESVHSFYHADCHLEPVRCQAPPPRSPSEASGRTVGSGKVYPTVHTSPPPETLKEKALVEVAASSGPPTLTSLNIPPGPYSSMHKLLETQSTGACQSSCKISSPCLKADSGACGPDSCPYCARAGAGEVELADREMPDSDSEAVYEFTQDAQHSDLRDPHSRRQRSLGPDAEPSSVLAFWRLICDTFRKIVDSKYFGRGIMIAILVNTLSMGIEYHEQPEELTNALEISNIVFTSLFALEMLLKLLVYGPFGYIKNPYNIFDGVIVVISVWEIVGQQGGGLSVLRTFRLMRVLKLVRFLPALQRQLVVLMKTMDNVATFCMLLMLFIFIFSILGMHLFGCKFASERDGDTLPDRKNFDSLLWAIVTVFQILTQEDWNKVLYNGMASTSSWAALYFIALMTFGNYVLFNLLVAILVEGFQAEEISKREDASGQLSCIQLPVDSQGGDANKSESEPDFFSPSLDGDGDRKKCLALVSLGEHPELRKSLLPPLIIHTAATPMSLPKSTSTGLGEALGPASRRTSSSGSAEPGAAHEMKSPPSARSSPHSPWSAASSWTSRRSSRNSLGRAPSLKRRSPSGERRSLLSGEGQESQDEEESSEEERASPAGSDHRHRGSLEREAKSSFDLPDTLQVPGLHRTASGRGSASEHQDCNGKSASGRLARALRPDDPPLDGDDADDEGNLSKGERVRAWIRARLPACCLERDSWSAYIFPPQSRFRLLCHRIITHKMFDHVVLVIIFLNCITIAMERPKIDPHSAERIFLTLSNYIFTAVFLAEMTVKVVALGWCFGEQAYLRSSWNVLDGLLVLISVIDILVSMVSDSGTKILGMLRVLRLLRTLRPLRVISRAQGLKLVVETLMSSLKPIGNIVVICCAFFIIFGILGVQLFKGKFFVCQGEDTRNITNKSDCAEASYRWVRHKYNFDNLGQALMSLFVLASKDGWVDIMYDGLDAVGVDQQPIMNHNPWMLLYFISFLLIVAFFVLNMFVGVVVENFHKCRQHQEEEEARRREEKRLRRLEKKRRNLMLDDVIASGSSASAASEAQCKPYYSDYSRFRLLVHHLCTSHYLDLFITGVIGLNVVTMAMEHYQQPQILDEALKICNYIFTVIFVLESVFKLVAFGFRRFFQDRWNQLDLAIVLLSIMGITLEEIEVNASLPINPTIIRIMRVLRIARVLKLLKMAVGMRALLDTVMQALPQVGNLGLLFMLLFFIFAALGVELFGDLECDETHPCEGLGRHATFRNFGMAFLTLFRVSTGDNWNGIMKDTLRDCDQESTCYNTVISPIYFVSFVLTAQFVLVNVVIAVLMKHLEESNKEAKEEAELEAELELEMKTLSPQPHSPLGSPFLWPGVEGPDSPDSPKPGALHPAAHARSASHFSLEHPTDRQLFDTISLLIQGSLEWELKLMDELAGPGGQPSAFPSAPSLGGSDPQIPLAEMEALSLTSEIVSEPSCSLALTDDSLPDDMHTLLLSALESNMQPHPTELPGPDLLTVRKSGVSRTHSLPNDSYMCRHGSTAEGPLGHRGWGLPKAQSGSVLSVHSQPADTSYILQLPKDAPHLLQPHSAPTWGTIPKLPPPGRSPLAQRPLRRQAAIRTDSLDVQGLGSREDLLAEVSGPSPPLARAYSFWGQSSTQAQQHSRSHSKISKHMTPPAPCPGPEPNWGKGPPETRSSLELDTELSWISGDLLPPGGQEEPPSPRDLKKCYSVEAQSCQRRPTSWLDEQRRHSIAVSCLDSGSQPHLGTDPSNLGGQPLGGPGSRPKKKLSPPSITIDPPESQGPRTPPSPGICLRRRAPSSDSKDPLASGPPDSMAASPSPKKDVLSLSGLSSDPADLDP

Compound: Cl.NCC1C2CC3CC(C2)CC1(C(=O)O)C3 (stereo unspecified)
- inhibition [1]: inactive
- Activity [2]: Active
- Activity [3]: Active
- inhibition [4]: inactive
- inhibition [5]: Active
- inhibition [6]: Active
- inhibition [7]: Active
- Activity [8]: Non-toxic
- Activity [9]: inactive
- inhibition [10]: Active
- Activity [11]: Non-toxic
- Activity [12]: Non-toxic
- inhibition [13]: Active
- inhibition [14]: inactive
- inhibition [15]: inactive
- inhibition [16]: 30%
